HSV replic up – HSV replication enhancement; maximum fold increase; 0.005% of 220,000 active; HSV replication augmentation in cells, fold increase; in the data active = maximum fold increase above about 1.5; tested in PC3 cells
Dynein cargo inh – dynein cargo transport inhibition; 3617.4 mouse cells, GR-EGFP nuclear translocation imaging; test concentration mostly 20 µM; stimulated with dexamethasone, 1 µM; stronger effect = lower value; z-score, hits read low; 0.47% of 220,000 active;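 active = plate z-score of nuclear minus cytoplasmic receptor signal below a set negative limit, without overly bright fluorescence or cell loss, cut at about -3.5 in these data, passing the limit was not always enough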;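 also: z-score of nuclear minus cytoplasmic ring GR-EGFP intensity difference per well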
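medium = tetracycline-free induction medium containing charcoal-stripped FBS | also added = 1.0 µM final dexamethasone stimulus | schedule = 48 h induction, 1 h compound, 30 min dex at 37 °C | technique = fixed, Hoechst-stained cells imaged at 10x for EGFP | measure = GR-EGFP nuclear translocation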
b-catenin transl – modulators of beta-catenin nuclear translocation | AID 1665 | nuclear translocation activity, % at 5 µM | HeLa beta-catenin nuclear translocation, immunofluorescence imaging | 0.3% of 190,000 active;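 active = nuclear translocation activity above 50% at 5 µM, with a well cell count of 50 or more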;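 also: per-cell ratio of nuclear to cytoplasmic median beta-catenin stain intensity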
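assay system = human HeLa cells, endogenous beta-catenin | times = compound treatment 24 h, 37°C, 5% CO2 | detection = Anti-beta-catenin immunofluorescence on PFA-fixed, Triton-permeabilized cells, DAPI nuclei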
MT stabilize HCS – microtubule stabilization, imaging screen. 0.83% of 200,000 active. % tubulin-high responders, % at 10 µM. HeLa tubulin immunostaining HCS, 24 h; share of cells brighter than vehicle mean+2SD;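 active = plate Z-score above 3 for both tubulin-high and condensed-nucleus cell shares, with cell loss under 80%, at 10 µM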;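 also: anti alpha tubulin signal scored within the nucleus-defined area of each cell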
L major viab – inhibitors of Leishmania major promastigote growth | 9% of 200,000 active | Leishmania major promastigotes, resazurin fluorescence viability | inhibition, % at 10 µM; in the data active = inhibition above about 50%;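 also: promastigotes grown with compound for 44 hours at 28 °C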
Numbers stand for hits; . = inactive; / = not tested or not shown; ! = a repeat was not active. This is a sample that favours compounds with a hit; in the whole collection about 8.9% have one here.

SMILES	HSV replic up	Dynein cargo inh	b-catenin transl	MT stabilize HCS	L major viab
Cc1ccc(N(C(=O)CNC(=O)c2ccco2)C(C(=O)NC2CCCC2)c2cccnc2)cc1C (centres undefined)	.	.	.	.	.
CCOC(=O)c1c(NC(C)=O)sc2c(OCC(O)CN(CC)CC)c(Br)ccc12 (centres undefined)	.	.	.	.	100
CCOC(=O)c1c(-c2ccccc2)csc1NC(=O)c1cc(S(=O)(=O)N2CCOCC2)ccc1C	.	.	.	.	.
CCCCN(CCCC)CCNC(=O)CSCc1ccc(C)cc1	.	.	.	.	83
CCCCNC(=S)N1CCN(Cc2ccc3c(c2)OCO3)CC1	.	.	.	.	75
Cc1ccccc1-c1nc(CN2CCC(C(=O)NCc3cccnc3)CC2)c(C)o1	.	.	.	.	.
O=P(OC1CCCCC1)(OC1CCCCC1)C(O)c1c(Cl)cccc1Cl (centres undefined)	.	.	.	.	53
CCCC(=O)Nc1cc(-c2cn3cccnc3n2)ccc1OC	.	.	.	.	63.0
COc1ccc(C(=O)/C(C#N)=N/Nc2ccc([N+](=O)[O-])cc2)cc1	.	.	.	.	56
OCCC1CN(Cc2nc(-c3ccc(F)cc3)cs2)CCN1CCc1ccccc1 (centres undefined)	.	.	.	.	84.8
C/C(=N\NC(=S)NCC(C)(C)C)c1cc(F)cc(F)c1O	.	.	.	/	/
COc1ccc(C2=C(CN(C)C)C(c3ccccc3)c3ccccc3O2)cc1 (centres undefined)	.	.	.	.	100!
O=c1cc(-c2ccc(Cl)cc2)oc(=O)[nH]1	.	.	.	/	/
CCOc1ccccc1NC(=O)CN(c1cc(C)cc(C)c1)S(=O)(=O)c1c(C)noc1C	.	.	.	.	.
Oc1ccc(CNc2ccc(F)cc2)c2cccnc12	.	.	.	.	.
COC(=O)C(Cc1ccc(OC(=O)c2ccc(C(F)(F)F)cc2)cc1)N1Cc2ccccc2C1=O (centres undefined)	.	.	/	.	.
CN(CCCNC(=O)CSc1cc(=O)n(C)c2ccc(Cl)cc12)Cc1ccccc1	.	.	.	.	58
CN(Cc1cn(C)nc1-c1ccc(Oc2ccccc2)cc1)Cc1cnc2ccccn12	.	.	.	.	78
Cc1cc(=O)[nH]c(=O)n1Cc1ccccc1	.	.	.	.	.
O=C(/C=C/c1ccc2ccccc2n1)c1cc(Br)ccc1O	.	.	.	/	/
O=C(NCCN1CCOCC1)c1cccs1	.	.	.	.	.
O=C(CCCN1C(=O)c2cccc3cccc(c23)C1=O)N1CCN(c2ccccc2)CC1	.	.	.	.	.
Cc1ccc2ccc(C(Nc3ccccn3)c3ccccc3)c(O)c2n1 (centres undefined)	.	.	.	.	100
COC(=O)C(Oc1ccc2c(-c3ccc(OC)cc3)cc(=O)oc2c1)c1ccccc1 (centres undefined)	.	.	.	.	.
O=C(Nc1nc2c(s1)CCCC2)c1nn(Cc2ccccc2)c(=O)c2ccccc12	.	.	.	.	.
SMILES	HSV replic up	Dynein cargo inh	b-catenin transl	MT stabilize HCS	L major viab
CCOC(=O)C1(Cc2cccc(OC)c2)CCN(Cc2cccc3c2OCO3)CC1	.	.	.	.	53.9
O=[N+]([O-])c1ccc(OCCCCN2CCCCC2)cc1	.	.	.	.	89
CC(C)=C1C2CCC1C1C(=O)N(NC(=O)COc3ccc(Cl)c(C)c3)C(=O)C21 (centres undefined)	.	.	.	.	76
Cc1ccc(C(=O)c2cc([N+](=O)[O-])ccc2N2CCOCC2)cc1C	.	.	.	20	.
O=C(OCC(=O)c1ccccc1Br)c1ccncc1	.	.	.	.	.
O=C1CC(c2ccccc2)CC(O)=C1C=NCCCN1CCOCC1 (centres undefined)	.	.	53	.	.
Cc1cc(C)c(OCC(=O)Nc2ccc3c(c2)OCO3)cc1C	.	.	.	.	80
O=[N+]([O-])c1nn(-c2ccccc2)n(O)c1=NC1CCN(Cc2ccccc2)CC1	.	.	.	.	.
COc1ccc(-c2cc(C(=O)NCCCn3ccnc3)no2)cc1OC	.	.	.	.	61.1
O=c1cc(O)c2sc(Nc3ccc(F)cc3)nc2[nH]1	.	.	.	.	.
O=C(NCc1ccco1)/C(=C/c1cccnc1)NC(=O)c1cccc(Br)c1	.	.	.	.	.
COc1ccccc1CN(Cc1cc2c(C)ccc(C)c2[nH]c1=O)Cc1nnnn1Cc1ccco1	.	.	.	.	99.8
O=c1nc2ccccc2c2n1CC(CN1CCN(C(c3ccccc3)c3ccccc3)CC1)N2 (centres undefined)	.	.	.	.	66
CC(C)c1ccc(N=c2c([N+](=O)[O-])nn(-c3ccc4c(c3)OCCO4)n2O)cc1	.	.	.	.	.
Cc1cccc(NC(=S)N(CCN(C)C)Cc2cc3cc(C)cc(C)c3[nH]c2=O)c1	.	.	.	.	98.2
CC(C)=CCN1CCN(Cc2nc(-c3ccccc3)cs2)CC1CCO (centres undefined)	.	.	.	.	69.8
Cc1ccccc1NC(=O)COC(=O)/C=C/c1cn(-c2ccccc2)nc1-c1cccnc1	.	.	/	.	53
CCN(CC)S(=O)(=O)c1ccc(Cl)c(NC(=O)c2ccccc2C)c1	.	.	/	.	.
Cc1sc(NC(=O)Nc2ccccc2)c(C(N)=O)c1C	.	.	.	.	.
Cc1ccc(C)c(NC(=S)NC(C)C(c2ccccc2)N2CCN(C)CC2)c1 (centres undefined)	.	.	.	.	.
CC(=O)O[C@@]12CO[C@@H]1C[C@H](O)[C@@]1(C)C(=O)[C@H](O)C3=C(C)[C@@H](OC(=O)[C@H](O)[C@@H](NC(=O)OC(C)(C)C)c4ccccc4)C[C@](O)([C@@H](OC(=O)c4ccccc4)[C@H]21)C3(C)C	.	/	77	/	/
COc1ccc(NC(=O)CCSc2ccc(C)cc2)cc1S(=O)(=O)Nc1ccccc1Cl	.	.	.	.	88
Cc1nc(-c2cccc(-c3noc(C)n3)c2)no1	.	.	.	.	.
COc1ccc(C2(O)CCN(CCCCOc3ccccc3)CC2)cc1	.	.	.	.	95.3
CCn1c(=O)c(=O)[nH]c2cc(C(=O)NC3CCCC3)ccc21	.	.	.	.	.
SMILES	HSV replic up	Dynein cargo inh	b-catenin transl	MT stabilize HCS	L major viab
O=c1c(Cl)c(Nc2cccc(Cl)c2)cnn1-c1nc2ccccc2s1	.	.	.	.	56
O=[N+]([O-])c1nn(-c2ccc3c(c2)OCCO3)n(O)c1=NCc1ccc(F)cc1Cl	.	.	.	.	85
O=C1C2CCCCN2C(=O)N1CCCCN1CCN(c2ccc([N+](=O)[O-])cc2)CC1 (centres undefined)	.	.	.	.	.
COc1ccc(C2CC(=O)C3=C(C2)Nc2ncnn2C3c2ccccc2)cc1 (centres undefined)	.	.	.	.	91
Cc1ccc(-c2nnc(Nc3ccc4c(c3)nc(C)n4C)c3ccccc23)cc1	.	.	.	.	100.7
O=[N+]([O-])c1nn(-c2ccc3c(c2)OCCO3)n(O)c1=NCCC1=CCCCC1	.	.	.	.	63
Cc1cc(NC(=O)c2ccccc2Cl)no1	.	.	.	.	.
COc1ccc2nc(SCc3nc(N)nc(Nc4ccccc4)n3)[nH]c2c1	.	.	.	.	.
CC(C)C(c1nnnn1CC1CCCO1)N1CCN(Cc2ccc3c(c2)OCO3)CC1 (centres undefined)	.	.	.	.	83.3
CC1CCN(CCCCOc2ccc([N+](=O)[O-])cc2)CC1	/	.	.	.	91
